This passage reports Drug metabolism results from ChEMBL document CHEMBL4024778, “From Experiments to a Fast Easy-to-Use Computational Methodology to Predict Human Aldehyde Oxidase Selectivity and Metabolic Reactions” (J Med Chem, 2018).

Series [1] concerns Liver. In words: Drug metabolism in human liver microsomes assessed as formation of 2-(pyrrolidin-1-yl)aniline after 60 mins. It counts as ADME, microsome. The settings on record: 1 h. A general note: Liver microsomes are a subcellular fraction often used to study metabolism.
The test system of series [2] is Liver. In words: Drug metabolism in human liver cytosol assessed as formation of 2-(pyrrolidin-1-yl)aniline at 10 uM after 60 mins by LC-MS/MS analysis. It counts as ADME, tissue-based. The settings on record: 1 h. The essentials:
(§1)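 Pooled human liver cytosol incubated with 10 μM substrate at pH 7.4 and 37 °C with 1 mM MgCl2·6H2O. Reactions stopped at 0 and 60 min with ice-cold acetonitrile containing 0.6 μM labetalol as internal standard, alongside a compound-free blank. Protein removed by centrifugation. Supernatant analysed by LC-MS/MS on a QTOF with electrospray ionization, using one of three reversed-phase gradient methods.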

The subject of series [3] is Liver. The series can be described thus: Drug metabolism in human liver microsomes after 60 mins. The settings on record: 1 h. Type of series: ADME, microsome.
The test system of series [4] is Liver. The series can be described thus: Drug metabolism in human liver cytosol assessed as formation of 3-(2-(pyrimidin-2-ylamino)ethylamino)quinoxalin-2(1H)-one at 10 uM after 60 mins by LC-MS/MS analysis. Type of series: ADME, tissue-based. The essentials:
as §1

For series [5], the system named is Liver. The series can be described thus: Drug metabolism in human liver microsomes assessed as formation of 2-(pyrimidin-2-ylamino)ethanol after 60 mins. It counts as ADME, microsome. The note with it: 1 h.
Series [6] addresses T1, Cytochrome P450 3A4 (Homo sapiens, UniProt P08684). In words: Drug metabolism assessed as CYP3A4 (unknown origin)-mediated formation of 2-(pyrimidin-2-ylamino)ethanol after 60 mins. The settings on record: 1 h. Type of series: ADME.
Series [7] has as its system Liver. In words: Drug level in human liver microsomes treated with N1-(Naphthalen-2-yl)-N2-(pyrimidin-2-yl)ethane-1,2-diamine after 60 mins by LC-MS/MS analysis. Type of series: ADME, microsome. The settings on record: 1 h.
The target of series [8] is T1, Cytochrome P450 3A4. The series can be described thus: Drug level treated with N1-(Naphthalen-2-yl)-N2-(pyrimidin-2-yl)ethane-1,2-diamine assessed as CYP3A4 (unknown origin)-mediated metabolite formation after 60 mins. The settings on record: 1 h. It counts as ADME.
For series [9], the system named is Liver. In words: Drug level in human liver microsomes treated with N-((1H-Indol-2-yl)methyl)-2-(pyrrolidin-1-yl)aniline after 60 mins. Type of series: ADME, microsome.
For series [10], the system named is Liver. The series can be described thus: Drug level in human liver cytosol treated with N-(2-(Pyrrolidin-1-yl)phenyl)-1H-indole-2-carboxamide at 10 uM after 60 mins by LC-MS/MS analysis. It counts as ADME, tissue-based. The essentials: as §1
Series [11] concerns Liver. The series can be described thus: Drug level in human liver cytosol treated with N1-(pyrimidin-2-yl)-N2-(quinoxalin-2-yl)ethane-1,2-diamine at 10 uM after 60 mins by LC-MS/MS analysis. The settings on record: 1 h. Type of series: ADME, tissue-based. A digest of the protocol: as §1

T1 sequence (P08684 whole entry): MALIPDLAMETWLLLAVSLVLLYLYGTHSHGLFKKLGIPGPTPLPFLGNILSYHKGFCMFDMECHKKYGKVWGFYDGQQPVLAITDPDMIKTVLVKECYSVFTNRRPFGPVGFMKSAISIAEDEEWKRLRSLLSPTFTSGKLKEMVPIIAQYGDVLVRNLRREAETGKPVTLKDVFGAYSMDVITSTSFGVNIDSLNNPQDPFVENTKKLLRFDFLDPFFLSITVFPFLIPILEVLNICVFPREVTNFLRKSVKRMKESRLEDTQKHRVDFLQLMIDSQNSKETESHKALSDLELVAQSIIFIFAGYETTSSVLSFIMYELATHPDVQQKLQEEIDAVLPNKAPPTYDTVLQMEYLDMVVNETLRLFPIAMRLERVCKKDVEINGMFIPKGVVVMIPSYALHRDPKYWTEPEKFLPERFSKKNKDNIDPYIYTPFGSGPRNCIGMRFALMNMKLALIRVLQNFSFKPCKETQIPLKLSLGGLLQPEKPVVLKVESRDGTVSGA

On to `c1ccc(N2CCCC2)c(NCc2cc3ccccc3[nH]2)c1`, for which the Drug metabolism entry in series [1] is recorded as “Metabolite_Detected”. With `O=C(Nc1ccccc1N1CCCC1)c1cc2ccccc2[nH]1`, the Drug metabolism entry in [2] is reported as “Metabolite_Detected”; in series [3] it was “Metabolite_Notdetected”. `c1cnc(NCCNc2cnc3ccccc3n2)nc1`: the Drug metabolism entry is given as “Metabolite_Detected” in series [4] and “Metabolite_Notdetected” in series [3]. As for `c1cnc(NCCNc2ccc3ccccc3c2)nc1`, the Drug metabolism result in [5] and in [6] was “Metabolite_Detected” each time.

With `OCCNc1ncccn1`, the Drug metabolism entry in [7] and in series [8] was “Metabolite_Detected” in each case.

Turning to `Nc1ccccc1N1CCCC1`, the Drug metabolism entry in series [9] and in series [10] was “Metabolite_Detected” throughout. `O=c1[nH]c2ccccc2nc1NCCNc1ncccn1`: in series [11], the Drug metabolism result is “Metabolite_Detected”.
